Laboratory results: ChEMBL document CHEMBL1150203, “Antimicrobial diterpenes of Croton sonderianus, 1. Hardwickic and 3,4-secotrachylobanoic acids” (1991)
Values after ≈ are worked out from the molar mass of the structure shown. Counter-ions that a name gives are not always drawn. Active and inactive are the calls of the source. The rule behind the calls is not given here.

What was measured:
Helminthosporium [1] = experiment: Antifungal activity against Helminthosporium ATCC 4671 at 1 mg/ml after 72 hrs by agar-well diffusion assay; format: functional; conditions: for zone of inhibition at 1000 µg/mL: ATCC 4671, 72 h, read-out: IZ
How it was run: (§1)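 Fungi and yeasts streaked on mycophil agar from broth culture diluted 1:10 in sterile water; 100 μl of compound at 1 mg/ml placed in 11 mm cork-borer wells; plates held at 30°. Inhibition zone width (mm) recorded at 48 and 72 h and coded – to ++++ (1–2, 3–6, 7–12, >13 mm); amphotericin B positive control.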

Candida albicans [2] = experiment: Antifungal activity against Candida albicans ATCC 10231 at 1 mg/ml after 72 hrs by agar-well diffusion assay; format: functional; conditions: ATCC 10231, 72 h, read-out: IZ; how it was run: as §1
[3] = test system: Trichophyton mentagrophytes; experiment: Antifungal activity against Trichophyton mentagrophytes ATCC 9972 at 1 mg/ml after 48 hrs by agar-well diffusion assay; format: functional; conditions: for zone of inhibition at 1000 µg/mL: ATCC 9972, 48 h, read-out: IZ; how it was run: as §1
Bacillus subtilis [4] = experiment: Antibacterial activity against Bacillus subtilis ATCC 6633 at 1 mg/ml after 48 hrs by agar-well diffusion assay; format: functional; conditions: ATCC 6633, 48 h, read-out: IZ
How it was run: (§2)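 Agar-well diffusion on eugon agar, bacteria streaked by quadrant method from broth culture diluted 1:10 in sterile water; 11 mm wells given 100 μl of compound at 1 mg/ml; 37° incubation. Zone width (mm) read at 24 and 48 h, coded –, + (1–2), ++ (3–6), +++ (7–12), ++++ (>13); streptomycin sulfate positive control.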

Staphylococcus aureus [5] = experiment: Antibacterial activity against Staphylococcus aureus ATCC 6538 at 1 mg/ml after 48 hrs by agar-well diffusion assay; format: functional; conditions: for zone of inhibition at 1000 µg/mL: ATCC 6538, 48 h, read-out: IZ; how it was run: as §2
[6] = test system: Trichophyton mentagrophytes; experiment: Antifungal activity against Trichophyton mentagrophytes ATCC 9972 at 1 mg/ml after 72 hrs by agar-well diffusion assay; format: functional; conditions: for zone of inhibition at 1000 µg/mL: ATCC 9972, 72 h, read-out: IZ; how it was run: as §1
Aspergillus niger [7] = experiment: Antifungal activity against Aspergillus niger ATCC 16888 at 1 mg/ml after 48 hrs by agar-well diffusion assay; format: functional; how it was run: as §1
Pseudomonas aeruginosa [8] = experiment: Antibacterial activity against Pseudomonas aeruginosa ATCC 15442 at 1 mg/ml after 48 hrs by agar-well diffusion assay; format: functional; how it was run: as §2
Candida albicans [9] = experiment: Antifungal activity against Candida albicans ATCC 10231 at 1 mg/ml after 48 hrs by agar-well diffusion assay; format: functional; conditions: ATCC 10231, 48 h, read-out: IZ; how it was run: as §1
Helminthosporium [10] = experiment: Antifungal activity against Helminthosporium ATCC 4671 at 1 mg/ml after 48 hrs by agar-well diffusion assay; format: functional; conditions: for zone of inhibition at 1000 µg/mL: ATCC 4671, 48 h, read-out: IZ; how it was run: as §1
Bacillus subtilis [11] = experiment: Antibacterial activity against Bacillus subtilis ATCC 6633 at 1 mg/ml after 24 hrs by agar-well diffusion assay; format: functional; conditions: ATCC 6633, 24 h, read-out: IZ; how it was run: as §2
Staphylococcus aureus [12] = experiment: Antibacterial activity against Staphylococcus aureus ATCC 6538 at 1 mg/ml after 24 hrs by agar-well diffusion assay; format: functional; conditions: for zone of inhibition at 1000 µg/mL: ATCC 6538, 24 h, read-out: IZ; how it was run: as §2
Escherichia coli [13] = experiment: Antibacterial activity against Escherichia coli ATCC 10536 at 1 mg/ml after 48 hrs by agar-well diffusion assay; format: functional; how it was run: as §2
Saccharomyces cerevisiae [14] = experiment: Antifungal activity against Saccharomyces cerevisiae ATCC 9763 at 1 mg/ml after 48 hrs by agar-well diffusion assay; format: functional; how it was run: as §1
Trametes sanguinea [15] = experiment: Antifungal activity against Polyporus sanguineus ATCC 16422 at 1 mg/ml after 48 hrs by agar-well diffusion assay; format: functional; how it was run: as §1
Aspergillus niger [16] = experiment: Antifungal activity against Aspergillus niger ATCC 16888 at 1 mg/ml after 72 hrs by agar-well diffusion assay; format: functional; how it was run: as §1
Saccharomyces cerevisiae [17] = experiment: Antifungal activity against Saccharomyces cerevisiae ATCC 9763 at 1 mg/ml after 72 hrs by agar-well diffusion assay; format: functional; how it was run: as §1
Pseudomonas aeruginosa [18] = experiment: Antibacterial activity against Pseudomonas aeruginosa ATCC 15442 at 1 mg/ml after 24 hrs by agar-well diffusion assay; format: functional; how it was run: as §2
Escherichia coli [19] = experiment: Antibacterial activity against Escherichia coli ATCC 10536 at 1 mg/ml after 24 hrs by agar-well diffusion assay; format: functional; how it was run: as §2
[20] = test system: Mycolicibacterium smegmatis; experiment: Antibacterial activity against Mycobacterium smegmatis ATCC 607 at 1 mg/ml after 48 hrs by agar-well diffusion assay; conditions: ATCC 607, 48 h, read-out: IZ
Trametes sanguinea [21] = experiment: Antifungal activity against Polyporus sanguineus ATCC 16422 at 1 mg/ml after 72 hrs by agar-well diffusion assay; format: functional; how it was run: as §1
[22] = test system: Mycolicibacterium smegmatis; experiment: Antibacterial activity against Mycobacterium smegmatis ATCC 607 at 1 mg/ml after 48 hrs by agar-well diffusion assay; format: functional; conditions: ATCC 607, 48 h, read-out: IZ
How it was run: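 Quadrant-streaked eugon agar plates (broth culture diluted 1:10 in water) with 11 mm wells receiving 100 μl of 1 mg/ml compound, incubated at 37°; inhibition zone width in mm scored at 48 h and 72 h as –, +, ++, +++, ++++ (1–2, 3–6, 7–12, >13 mm); streptomycin sulfate control.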

Bacillus subtilis [23] = experiment: Antibacterial activity against Bacillus subtilis ATCC 6633 after 48 hrs by twofold serial dilution method; format: functional; conditions: ATCC 6633, 48 h
Bacillus subtilis [24] = experiment: Antibacterial activity against Bacillus subtilis ATCC 6633 after 24 hrs by twofold serial dilution method; format: functional; conditions: ATCC 6633, 24 h
Saccharomyces cerevisiae [25] = experiment: Antifungal activity against Saccharomyces cerevisiae ATCC 9763 after 24 hrs by twofold serial dilution method; format: functional; conditions: ATCC 9763, 24 h
Saccharomyces cerevisiae [26] = experiment: Antifungal activity against Saccharomyces cerevisiae ATCC 9763 after 48 hrs by twofold serial dilution method; format: functional; conditions: ATCC 9763, 48 h

SMILES	inhibition zone (IZ) (Helminthosporium [1])	zone of inhibition at 1000 µg/mL (Candida albicans [2]) [mm]	zone of inhibition at 1000 µg/mL (Bacillus subtilis [4]) [mm]	inhibition zone (IZ) (Aspergillus niger [7])	inhibition zone (IZ) (Pseudomonas aeruginosa [8])	zone of inhibition at 1000 µg/mL (Candida albicans [9]) [mm]	zone of inhibition at 1000 µg/mL (Bacillus subtilis [11]) [mm]	inhibition zone (IZ) (Escherichia coli [13])	inhibition zone (IZ) (Saccharomyces cerevisiae [14])	inhibition zone (IZ) (Trametes sanguinea [15])	inhibition zone (IZ) (Aspergillus niger [16])	inhibition zone (IZ) (Saccharomyces cerevisiae [17])	inhibition zone (IZ) (Pseudomonas aeruginosa [18])	inhibition zone (IZ) (Escherichia coli [19])	zone of inhibition at 1000 µg/mL [20] [mm]	inhibition zone (IZ) (Trametes sanguinea [21])	zone of inhibition at 1000 µg/mL [22] [mm]	zone of inhibition at 1000 µg/mL (Staphylococcus aureus [5]) [mm]	zone of inhibition at 1000 µg/mL (Staphylococcus aureus [12]) [mm]	zone of inhibition at 1000 µg/mL [3] [mm]	further results
COC(=O)CC[C@]1(C)C(C(C)=O)CC[C@@]23C[C@@H]4[C@@H](CC21)[C@@]4(C)C3 (stereo not given in full)	inactive	1	3	inactive	inactive	1	7	inactive	inactive	inactive	inactive	inactive	inactive	inactive	3	inactive	–	–	–	–	inhibition zone (IZ) [3]: inactive; inhibition zone (IZ) (Staphylococcus aureus [5]): inactive; inhibition zone (IZ) [6]: inactive; inhibition zone (IZ) (Helminthosporium [10]): inactive; inhibition zone (IZ) (Staphylococcus aureus [12]): inactive
CN[C@@H]1[C@H](O[C@H]2[C@H](O[C@H]3[C@H](O)[C@@H](O)[C@H](N=C(N)N)[C@@H](O)[C@@H]3N=C(N)N)O[C@@H](C)[C@]2(O)C=O)O[C@@H](CO)[C@H](O)[C@H]1O [STREPTOMYCIN SULFATE]	–	–	7	–	–	–	7	–	–	–	–	–	–	–	> 12	–	> 12	7	7	–	zone of inhibition at 1000 µg/mL (Pseudomonas aeruginosa [8]; ATCC 15442, 48 h, read-out: IZ): 3 mm; zone of inhibition at 1000 µg/mL (Escherichia coli [13]; ATCC 10536, 48 h, read-out: IZ): 7 mm; zone of inhibition at 1000 µg/mL (Pseudomonas aeruginosa [18]; ATCC 15442, 24 h, read-out: IZ): 7 mm; zone of inhibition at 1000 µg/mL (Escherichia coli [19]; ATCC 10536, 24 h, read-out: IZ): 7 mm
C=C(C)[C@@H]1CC[C@@]23C[C@@H]4[C@@H](C[C@H]2[C@]1(C)CCCO)[C@@]4(C)C3	inactive	1	3	inactive	inactive	1	3	inactive	inactive	inactive	inactive	inactive	inactive	inactive	1	inactive	1	–	1	–	inhibition zone (IZ) [3]: inactive; inhibition zone (IZ) (Staphylococcus aureus [5]): inactive; inhibition zone (IZ) [6]: inactive; inhibition zone (IZ) (Helminthosporium [10]): inactive
CN[C@@H]1[C@H](O[C@H]2[C@H](O[C@H]3[C@H](O)[C@@H](O)[C@H](N=C(N)N)[C@@H](O)[C@@H]3N=C(N)N)O[C@@H](C)[C@]2(O)C=O)O[C@@H](CO)[C@H](O)[C@H]1O [STREPTOMYCIN]	–	–	–	–	–	–	–	–	–	–	–	–	–	–	–	–	–	–	–	–	MIC (Bacillus subtilis [23]): 3.12 µg/mL (≈ 5.36 µM); MIC (Bacillus subtilis [24]): 3.12 µg/mL (≈ 5.36 µM)
C[C@@H]1CC[C@@]2(C)C(CO)=CCC[C@@H]2[C@@]1(C)CCc1ccoc1 [HARDWICKIOL]	–	7	3	inactive	inactive	3	3	inactive	–	inactive	inactive	–	inactive	inactive	7	inactive	7	3	3	7	zone of inhibition at 1000 µg/mL (Helminthosporium [1]): 1 mm; zone of inhibition at 1000 µg/mL [6]: 3 mm; zone of inhibition at 1000 µg/mL (Helminthosporium [10]): 3 mm; zone of inhibition at 1000 µg/mL (Saccharomyces cerevisiae [14]; ATCC 9763, 48 h, read-out: IZ): 3 mm; zone of inhibition at 1000 µg/mL (Saccharomyces cerevisiae [17]; ATCC 9763, 72 h, read-out: IZ): 3 mm
C=C(C)[C@@H]1CC[C@@]23C[C@@H]4[C@@H](C[C@H]2[C@]1(C)CCC(=O)OC)[C@@]4(C)C3	–	–	1	–	inactive	–	1	inactive	–	–	–	–	inactive	inactive	1	–	1	1	1	–	–
C=C(C)[C@@H]1CC[C@@]23C[C@@H]4[C@@H](C[C@H]2[C@]1(C)CCC(=O)O)[C@@]4(C)C3	inactive	3	7	inactive	inactive	3	> 12	inactive	inactive	–	inactive	inactive	inactive	inactive	7	–	7	7	7	3	MIC (Saccharomyces cerevisiae [25]): 100 µg/mL (≈ 331 µM); MIC (Bacillus subtilis [23]): 25 µg/mL (≈ 82.7 µM); zone of inhibition at 1000 µg/mL [6]: 1 mm; zone of inhibition at 1000 µg/mL (Helminthosporium [10]): 1 mm; zone of inhibition at 1000 µg/mL (Trametes sanguinea [15]; ATCC 16422, 48 h, read-out: IZ): 3 mm; MIC (Bacillus subtilis [24]): 25 µg/mL (≈ 82.7 µM); MIC (Saccharomyces cerevisiae [26]): 100 µg/mL (≈ 331 µM); zone of inhibition at 1000 µg/mL (Trametes sanguinea [21]; ATCC 16422, 72 h, read-out: IZ): 1 mm
COC(=O)C1=CCC[C@@H]2[C@@](C)(CCc3ccoc3)[C@H](C)CC[C@@]12C [HARDWICKIC ACID METHYL ESTER]	–	1	1	inactive	inactive	1	1	inactive	inactive	inactive	inactive	inactive	inactive	inactive	1	inactive	1	1	1	1	zone of inhibition at 1000 µg/mL (Helminthosporium [1]): 1 mm; zone of inhibition at 1000 µg/mL [6]: 1 mm; zone of inhibition at 1000 µg/mL (Helminthosporium [10]): 1 mm
